Reference: publication PMC9314948 (Diabetes, Obesity & Metabolism, 2022)
Values joined by “and” are separate entries in the source; they are usually repeats but may differ in a detail not shown here. Equal values may be shown once.

What was measured:
obese women [1] = test: Study A: body weight, caloric intake and waist circumference; assay type: in vivo, human; conditions: not significant vs placebo (1.24%)
obese women [2] = test: Study B: caloric intake and body weight; assay type: in vivo, human
Summary of the method: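 Double-blind crossover in inpatient obese women with six randomized sequences of three 4-day regimens separated by 5-day washouts: placebo/placebo, 2.5/2.0 mg, or 2.5 mg/placebo, given SC 1 h before breakfast and lunch. Meals are weighed before and after eating, and snacks are allowed 18:00-midnight. Subjects are weighed each morning before breakfast in underwear or scrubs. ITT analysis uses MMRM for intake and ANCOVA for weight change, with two-sided p.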

[3] = Study A: accumulation of plasma bremelanotide concentration; assay type: in vivo, human; conditions: plasma 1 h after first dose of the day, SC 3 times daily
Summary of the method: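 Day 1 doses are 1.25 mg then 1.0 mg twice; later days are 2.5 mg then 2.0 mg twice. Plasma is sampled 1 h after the first daily dose on days 2, 8 and 15. Day 8/day 2 and day 15/day 2 ratios are computed, with accumulation defined as mean ratio 95% CI >1.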

[4] = Study B: pharmacokinetics of SC bremelanotide; assay type: in vivo, human; conditions: mean ± SD; for Cavg (D1) / Cmax (D1) / Cavg / RACC3.5 (ratio of day 4/day 1 concentrations 3.5 h postdose) / Tmax / Cmax: Study B; for Cmax (D1) / AUC(0-t) / Cmax: plasma; for Cavg: full dosing interval; for AUC(0-t): AUC0−3.5, Study B
Summary of the method: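 A further sample is taken on day 4 at 3.5 h postdose. Plasma levels are measured by HPLC-MS/MS and analysed non-compartmentally. RACC3.5 is the day 4/day 1 ratio at 3.5 h postdose.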

obese women [5] = test: Study A: adverse events; assay type: in vivo, human; conditions: across Study A and Study B, subjects receiving bremelanotide
Summary of the method: (§1)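 Treatment-emergent AEs, including SAEs, are recorded throughout both inpatient placebo-controlled, double-blind SC trials in premenopausal obese women, alongside vital signs, ECG, clinical laboratory tests and physical examination. The safety population is all randomized subjects given ≥1 dose.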

obese women [6] = test: Study B: adverse events; assay type: in vivo, human
Summary of the method: as §1

obese women [7] = test: Study A: blood pressure; assay type: in vivo, human; conditions: over the course of the study, also seen with placebo
Summary of the method: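 Study A, three-times-daily SC dosing for 15 days. Blood pressure is taken at screening, on the 2 days before dosing, on the day after dosing, and 15 min predose and 1 h postdose at each dose on days 1-15, with subjects seated ≥5 min. Continuation requires systolic <155 and diastolic <95 mmHg. Post- vs predose changes are summarized descriptively by visit and treatment.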

obese women [8] = test: Study B: blood pressure withdrawal criteria; assay type: in vivo, human; conditions: 2.5 mg/2.0 mg dosing regimen
Summary of the method: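 Crossover regimen of 2.5 mg SC 1 h before breakfast and 2.0 mg 1 h before lunch over a 4-day period. Blood pressure is measured daily pre- and postdose after ≥5 min seated. Subjects are withdrawn unless systolic <155 mmHg and diastolic <95 mmHg at all assessments.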

murine model = conditions: ref Palatin Technologies, Inc. data on file; cited from earlier work
rat model = conditions: ref Palatin Technologies, Inc. data on file; cited from earlier work
[9] = once-daily (2.5 mg/0 mg) SC, dose 1, n = 17-22
[10] = once-daily (2.5 mg/0 mg) SC, n = 17-22
[11] = twice-daily (2.5 mg/2.0 mg) SC, dose 1, n = 19-20
[12] = twice-daily (2.5 mg/2.0 mg) SC, n = 19-20
[13] = human, in vivo, sc, once-daily (2.5 mg/0 mg) SC, n = 17-22
[14] = human, in vivo, sc, twice-daily (2.5 mg/2.0 mg) SC, n = 19-20
[15] = once-daily (2.5 mg/0 mg) SC, 4-day period, n = 22
[16] = twice-daily (2.5 mg/2.0 mg) SC, 4-day period, n = 20

CCCC[C@H](NC(C)=O)C(=O)N[C@H]1CC(=O)NCCCC[C@@H](C(=O)O)NC(=O)[C@H](Cc2c[nH]c3ccccc23)NC(=O)[C@H](CCCNC(=N)N)NC(=O)[C@@H](Cc2ccccc2)NC(=O)[C@H](Cc2c[nH]cn2)NC1=O [bremelanotide]
Mean decrease in waist circumference from baseline to day 16 (obese women [1]): 1.63% | Daily caloric intake versus placebo (obese women [2]; once or twice daily, all four treatment days, p < 0.001): significantly lower | Weight loss after 4 days versus placebo (obese women [2]; once-daily (2.5 mg/0 mg) SC, p = .0805): numerically greater than weight loss observed in placebo‐treated subjects, but the difference did not reach statistical significance | Mean weight loss from baseline after 4 days (obese women [2]; twice-daily (2.5 mg/2.0 mg) SC, ITT, placebo 0.9 kg, p < .001): 1.7 kg | Mean ratio of day 8/day 2 bremelanotide concentrations [3]: 1.0 | Mean ratio of day 15/day 2 bremelanotide concentrations [3]: 1.1 | Cavg (D1) [4, 9]: 51.6 ± 10.1 ng/mL | Cmax (D1) [4, 9]: 75.1 ± 16.1 ng/mL | Cavg [4, 10]: 25.2 ± 4.7 ng/mL | RACC3.5 (ratio of day 4/day 1 concentrations 3.5 h postdose) [4, 10]: 1.0 ± 0.3 | Tmax [4, 10]: 1.0 ± 0.3 h | Cavg (D1) [4, 11]: 50.2 ± 9.4 ng/mL | Cmax (D1) [4, 11]: 75.2 ± 16.3 ng/mL | Cavg [4, 12]: 41.7 ± 9.3 ng/mL | RACC3.5 (ratio of day 4/day 1 concentrations 3.5 h postdose) [4, 12]: 1.0 and 1.0 ± 0.1 | AUC(0-t) [4, 13]: 181 ± 35.4 ng·h/mL | AUC(0-t) [4, 14]: 176 ± 32.6 ng·h/mL | Cmax [4, 13]: 75.1 ± 16.1 ng/mL | Cmax [4, 14]: 83.8 ± 15.6 ng/mL | Tmax ([4]; human, in vivo, sc, t max (D1), once-daily (2.5 mg/0 mg) SC, dose 1, n = 17-22): 1 ± 0.3 h | Tmax ([4]; human, in vivo, sc, t max (D1), twice-daily (2.5 mg/2.0 mg) SC, dose 1, n = 19-20): 0.9 ± 0.4 h | Tmax ([4]; human, in vivo, sc, t max, twice-daily (2.5 mg/2.0 mg) SC, n = 19-20): 3.3 ± 2 h | Subjects experiencing nausea (obese women [5]): 18% to 30 | AE leading to treatment discontinuation: Nausea (obese women [6]; [15]): 1 (4.5) n (%) | AE leading to treatment discontinuation: Vomiting (obese women [6]; [15]): 1 (4.5) n (%) | AE: Decreased appetite (obese women [6]; [15]): 2 (9.1) n (%) | AE: Ephelides (obese women [6]; [15]): 0 n (%) | AE: Feeling hot (obese women [6]; [15]): 2 (9.1) n (%) | AE: Flatulence (obese women [6]; [15]): 1 (4.5) n (%) | AE: Flushing (obese women [6]; [15]): 4 (18.2) n (%) | AE: Headache (obese women [6]; [15]): 2 (9.1) n (%) | AE: Injection site erythema (obese women [6]; [15]): 9 (40.9) n (%) | AE: Injection site pain (obese women [6]; [15]): 7 (31.8) n (%) | AE: Injection site pruritus (obese women [6]; [15]): 2 (9.1) n (%) | AE: Injection site reaction (obese women [6]; [15]): 16 (72.7) n (%) | AE: Injection site swelling (obese women [6]; [15]): 2 (9.1) n (%) | AE: Libido increased (obese women [6]; [15]): 3 (13.6) n (%) | AE: Nausea (obese women [6]; [15]): 4 (18.2) n (%) | AE: Pigmentation disorder (obese women [6]; [15]): 6 (27.3) n (%) | AE: Procedural dizziness (obese women [6]; [15]): 2 (9.1) n (%) | AE: Skin hyperpigmentation (obese women [6]; [15]): 0 n (%) | AE: Vessel puncture site haemorrhage (obese women [6]; [15]): 0 n (%) | Subjects experiencing an AE leading to treatment discontinuation (obese women [6]; [15]): 2 (9.1) n (%) | Subjects experiencing ≥1 AE (obese women [6]; [15]): 21 (95.5) n (%) | Subjects experiencing ≥1 AE: Mild (obese women [6]; [15]): 21 (95.5) n (%) | Subjects experiencing ≥1 AE: Moderate (obese women [6]; [15]): 4 (18.2) n (%) | Subjects experiencing ≥1 AE: Severe (obese women [6]; [15]): 0 n (%) | Subjects experiencing ≥1 treatment‐related AE (obese women [6]; [15]): 21 (95.5) n (%) | Treatment‐related AE: Decreased appetite (obese women [6]; [15]): 2 (9.1) n (%) | Treatment‐related AE: Ephelides (obese women [6]; [15]): 0 n (%) | Treatment‐related AE: Feeling hot (obese women [6]; [15]): 2 (9.1) n (%) | Treatment‐related AE: Flatulence (obese women [6]; [15]): 1 (4.5) n (%) | Treatment‐related AE: Flushing (obese women [6]; [15]): 4 (18.2) n (%) | Treatment‐related AE: Headache (obese women [6]; [15]): 2 (9.1) n (%) | Treatment‐related AE: Injection site erythema (obese women [6]; [15]): 9 (40.9) n (%) | Treatment‐related AE: Injection site pain (obese women [6]; [15]): 7 (31.8) n (%) | Treatment‐related AE: Injection site pruritus (obese women [6]; [15]): 2 (9.1) n (%) | Treatment‐related AE: Injection site reaction (obese women [6]; [15]): 16 (72.7) n (%) | Treatment‐related AE: Injection site swelling (obese women [6]; [15]): 2 (9.1) n (%) | Treatment‐related AE: Libido increased (obese women [6]; [15]): 3 (13.6) n (%) | Treatment‐related AE: Nausea (obese women [6]; [15]): 4 (18.2) n (%) | Treatment‐related AE: Pigmentation disorder (obese women [6]; [15]): 6 (27.3) n (%) | Treatment‐related AE: Skin hyperpigmentation (obese women [6]; [15]): 0 n (%) | Number of SAEs reported (in a single subject) (obese women [6]; once-daily bremelanotide, nausea, vomiting, hypersensitivity, dizziness, headache): Five | AE leading to treatment discontinuation: Vomiting (obese women [6]; [16]): 1 (5.0) n (%) | AE: Decreased appetite (obese women [6]; [16]): 0 n (%) | AE: Ephelides (obese women [6]; [16]): 2 (10.0) n (%) | AE: Feeling hot (obese women [6]; [16]): 0 n (%) | AE: Flatulence (obese women [6]; [16]): 3 (15.0) n (%) | AE: Flushing (obese women [6]; [16]): 3 (15.0) n (%) | AE: Headache (obese women [6]; [16]): 4 (20.0) n (%) | AE: Injection site erythema (obese women [6]; [16]): 5 (25.0) n (%) | AE: Injection site pain (obese women [6]; [16]): 8 (40.0) n (%) | AE: Injection site pruritus (obese women [6]; [16]): 3 (15.0) n (%) | AE: Injection site reaction (obese women [6]; [16]): 20 (100) n (%) | AE: Injection site swelling (obese women [6]; [16]): 2 (10.0) n (%) | AE: Libido increased (obese women [6]; [16]): 2 (10.0) n (%) | AE: Nausea (obese women [6]; [16]): 4 (20.0) n (%) | AE: Pigmentation disorder (obese women [6]; [16]): 2 (10.0) n (%) | AE: Procedural dizziness (obese women [6]; [16]): 0 n (%) | AE: Skin hyperpigmentation (obese women [6]; [16]): 3 (15.0) n (%) | AE: Vessel puncture site haemorrhage (obese women [6]; [16]): 2 (10.0) n (%) | Subjects experiencing an AE leading to treatment discontinuation (obese women [6]; [16]): 1 (5.0) n (%) | Subjects experiencing ≥1 AE (obese women [6]; [16]): 20 (100) n (%) | Subjects experiencing ≥1 AE: Mild (obese women [6]; [16]): 20 (100) n (%) | Subjects experiencing ≥1 AE: Moderate (obese women [6]; [16]): 1 (5.0) n (%) | Subjects experiencing ≥1 AE: Severe (obese women [6]; [16]): 0 n (%) | Subjects experiencing ≥1 SAE (obese women [6]; [16]): 0 | Subjects experiencing ≥1 treatment‐related AE (obese women [6]; [16]): 20 (100) n (%) | Treatment‐related AE: Decreased appetite (obese women [6]; [16]): 0 n (%) | Treatment‐related AE: Ephelides (obese women [6]; [16]): 2 (10.0) n (%) | Treatment‐related AE: Feeling hot (obese women [6]; [16]): 0 n (%) | Treatment‐related AE: Flatulence (obese women [6]; [16]): 2 (10.0) n (%) | Treatment‐related AE: Flushing (obese women [6]; [16]): 3 (15.0) n (%) | Treatment‐related AE: Headache (obese women [6]; [16]): 3 (15.0) n (%) | Treatment‐related AE: Injection site erythema (obese women [6]; [16]): 5 (25.0) n (%) | Treatment‐related AE: Injection site pain (obese women [6]; [16]): 8 (40.0) n (%) | Treatment‐related AE: Injection site pruritus (obese women [6]; [16]): 3 (15.0) n (%) | Treatment‐related AE: Injection site reaction (obese women [6]; [16]): 20 (100.0) n (%) | Treatment‐related AE: Injection site swelling (obese women [6]; [16]): 2 (10.0) n (%) | Treatment‐related AE: Libido increased (obese women [6]; [16]): 2 (10.0) n (%) | Treatment‐related AE: Nausea (obese women [6]; [16]): 3 (15.0) n (%) | Treatment‐related AE: Pigmentation disorder (obese women [6]; [16]): 2 (10.0) n (%) | Treatment‐related AE: Skin hyperpigmentation (obese women [6]; [16]): 3 (15.0) n (%) | Decrease from baseline in mean systolic blood pressure (obese women [7]): < 10% | Subjects withdrawn while receiving the regimen (obese women [8]): No subjects | Body weight (murine model): reduced | Food intake (murine model): reduced | Body weight (rat model): reduced | Food intake (rat model): reduced
